Columns and labels:
[1] = Prodrug conversion in C57BL/6 mouse kidney assessed as AUC (0 to 24 hrs) of TFV metabolite at 10 mg/kg, po measured for 24 hrs by LC-MS/MS analysis; type: ADME, organism-based; conditions: in vivo
Summary of the method: (§1)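 After a single 10 mg/kg gavage (10% EtOH/90% olive oil) in male C57BL/6 mice, liver, kidney and brain were collected at 1, 4 and 24 h (n = 3 per time point). Tissues were rinsed in ice-cold saline and homogenized in ice-cold PBS pH 7.4 (3× weight for brain, 5× for liver and kidney). Prodrug and TFV were measured by LC–MS/MS; AUC0–24h by the linear trapezoidal rule.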

[2] = Prodrug conversion in C57BL/6 mouse kidney assessed as Cmax of TFV metabolite at 10 mg/kg, po measured for 24 hrs by LC-MS/MS analysis; type: ADME, organism-based; conditions: in vivo; summary of the method: as §1
[3] = Prodrug conversion in C57BL/6 mouse plasma assessed as Cmax of TFV metabolite at 10 mg/kg, po measured for 24 hrs by LC-MS/MS analysis; type: ADME, organism-based; conditions: in vivo
Summary of the method: (§2)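 Male C57BL/6 mice (8–12 weeks, 20–30 g) got a single gavage of 10 mg/kg in 10% EtOH/90% olive oil, n = 3 per time point with sparse sampling. Retro-orbital blood was taken at 0.25–24 h and plasma spun off. Prodrug and TFV were measured by LC–MS/MS.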

[4] = Clearance in C57BL/6 mouse plasma at 10 mg/kg, po measured for 24 hrs by LC-MS/MS analysis; type: ADME, organism-based; conditions: in vivo; summary of the method: as §2
[5] = Prodrug conversion in C57BL/6 mouse plasma assessed as Tmax of TFV metabolite at 10 mg/kg, po measured for 24 hrs by LC-MS/MS analysis; type: ADME, organism-based; conditions: in vivo; summary of the method: as §2
[6] = Therapeutic index, ratio of CC50 for HEK293T cells to IC50 for HIV-1 sub-type-C MJ4 infected in HEK293T cells; type: toxicity, cell-based; conditions: human, read-out: Ratio CC50/IC50
Summary of the method: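 HEK293T cells (2 × 10⁴/well) with HSA-formulated compound (5:1 molar), 3-fold dilutions, 48 h at 37 °C. […] IC50 from luciferase after single-cycle infection with HIV-like particles carrying MJ4 subtype C RT/IN, over the noncytotoxic range.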

[7] = Prodrug conversion in C57BL/6 mouse liver assessed as Cmax of TFV metabolite at 10 mg/kg, po measured for 24 hrs by LC-MS/MS analysis; type: ADME, organism-based; conditions: in vivo; summary of the method: as §1
[8] = Prodrug conversion in C57BL/6 mouse liver assessed as AUC (0 to 24 hrs) of TFV metabolite at 10 mg/kg, po measured for 24 hrs by LC-MS/MS analysis; type: ADME, organism-based; conditions: in vivo; summary of the method: as §1
[9] = Prodrug conversion in C57BL/6 mouse liver assessed as Tmax of TFV metabolite at 10 mg/kg, po measured for 24 hrs by LC-MS/MS analysis; type: ADME, organism-based; conditions: in vivo; summary of the method: as §1
[10] = Prodrug conversion in C57BL/6 mouse plasma assessed as AUC (0 to 24 hrs) of TFV metabolite at 10 mg/kg, po measured for 24 hrs by LC-MS/MS analysis; type: ADME, organism-based; conditions: in vivo; summary of the method: as §2
[11] = Prodrug conversion in C57BL/6 mouse kidney assessed as Tmax of TFV metabolite at 10 mg/kg, po measured for 24 hrs by LC-MS/MS analysis; type: ADME, organism-based; conditions: in vivo; summary of the method: as §1
[12] = Clearance in C57BL/6 mouse plasma at 3 mg/kg, iv measured for 8 hrs by LC-MS/MS analysis; type: ADME, organism-based; conditions: in vivo
Summary of the method: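 Male C57BL/6 mice got a single 3 mg/kg i.v. dose in 10% PEG-300, 10% Solutol HS-15 and 80% saline, n = 3 per time point. Retro-orbital blood was taken at 0.1–8 h and plasma prodrug measured by LC–MS/MS. AUC0–8h used the trapezoidal rule; Cl = Dose/AUC0–8h.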

[13] = Ratio of AUC (0 to 24 hrs) of prodrug to TFV metabolite in C57BL/6 mouse plasma at 10 mg/kg, po measured for 24 hrs by LC-MS/MS analysis; type: ADME, organism-based; conditions: in vivo; summary of the method: as §2
[14] = Ratio of AUC (0 to 24 hrs) of prodrug to TFV metabolite in C57BL/6 mouse liver at 10 mg/kg, po measured for 24 hrs by LC-MS/MS analysis; type: ADME, organism-based; conditions: in vivo; summary of the method: as §1
[15] = Metabolic stability in human liver microsomes assessed as half life; type: ADME, Microsome
Summary of the method: (§3)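 Human liver microsomes (1 mg/mL) in 100 mM potassium phosphate were preincubated with 3 µM test compound (final) at 37 °C for 5 min, then started with NADPH. Duplicate aliquots at 0, 15, 30, 60 and 120 min were quenched in cold MeOH with internal standard and analysed by LC–MS/MS. Values were normalized to 0 min; a no-NADPH control was read at 120 min.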

[16] = Tmax in C57BL/6 mouse kidney at 10 mg/kg, po measured for 24 hrs by LC-MS/MS analysis; type: ADME, organism-based; summary of the method: as §1
[17] = Tmax in C57BL/6 mouse brain at 10 mg/kg, po measured for 24 hrs by LC-MS/MS analysis; type: ADME, organism-based; summary of the method: as §1
[18] = Ratio of AUC (0 to 24 hrs) of prodrug to TFV metabolite in C57BL/6 mouse kidney at 10 mg/kg, po measured for 24 hrs by LC-MS/MS analysis; type: ADME, organism-based; conditions: in vivo; summary of the method: as §1
[19] = Stability in human liver microsomes assessed as compound remaining at 3 uM pretreated for 5 mins followed by NADPH addition measured upto 120 mins by LC-MS/MS analysis; type: ADME, Microsome; conditions: 2.083 h, time < 125 min; summary of the method: as §3
[20] = Half life in C57BL/6 mouse plasma at 10 mg/kg, po measured for 24 hrs by LC-MS/MS analysis; type: ADME, organism-based; conditions: in vivo; summary of the method: as §2
[21] = Volume of distribution in C57BL/6 mouse plasma at 10 mg/kg, po measured for 24 hrs by LC-MS/MS analysis; type: ADME, organism-based; conditions: in vivo; summary of the method: as §2
[22] = Tmax in C57BL/6 mouse liver at 10 mg/kg, po measured for 24 hrs by LC-MS/MS analysis; type: ADME, organism-based; summary of the method: as §1

Question: With `CCCCCCCCCCCCCCCCSCCCOP(=O)(O)CO[C@H](C)Cn1cnc2c(N)ncnc21.N` as the compound, how does the AUC [1] read?
Answer: 14600 ng·h/mL

Question: What about the Cmax [2] of the same compound?
Answer: 695 ng/mL

Question: And the Cmax [3]?
Answer: 39.4 ng/mL

Question: What about the CL [4] of the same compound?
Answer: 147 mL/min/kg

Question: And the Tmax [5]?
Answer: 4 h

Question: What about the selectivity ratio [6] of the same compound?
Answer: 4980

Question: What about the Cmax [7] of the same compound?
Answer: 1440 ng/mL

Question: And the AUC [8]?
Answer: 29100 ng·h/mL

Question: And the Tmax [9]?
Answer: 4 h

Question: What about the AUC [10] of the same compound?
Answer: 657 ng·h/mL

Question: And the Tmax [11]?
Answer: 4 h

Question: And the CL [12]?
Answer: 147 mL/min/kg

Question: What about the Ratio [13] of the same compound?
Answer: 0.333

Question: And the Ratio [14]?
Answer: 0.222

Question: Which half-life [15] does the source give for `C[C@H](Cn1cnc2c(N)ncnc21)OCP(=O)(O)OCCCOCCCCCCCCCCCCCCCC(F)(F)F.N` here?
Answer: 2 h

Question: Which selectivity ratio [6] does the source give for `COC(=O)CCCCCCCCCCCCCCCSCCCOP(=O)(O)CO[C@H](C)Cn1cnc2c(N)ncnc21` here?
Answer: > 70

Question: For `C[C@H](Cn1cnc2c(N)ncnc21)OCP(=O)(O)OCCCSCCCCCCCCCCCCc1ccc(F)cc1.N`, which AUC [1] is on record?
Answer: 23800 ng·h/mL

Question: And the Cmax [2]?
Answer: 1420 ng/mL

Question: And the CL [4]?
Answer: 134 mL/min/kg

Question: And the Tmax [5]?
Answer: 4 h

Question: And the Tmax [16]?
Answer: 4 h

Question: What about the selectivity ratio [6] of the same compound?
Answer: > 11100

Question: What about the Cmax [7] of the same compound?
Answer: 3980 ng/mL

Question: And the AUC [8]?
Answer: 72500 ng·h/mL

Question: And the Tmax [9]?
Answer: 24 h

Question: What about the AUC [10] of the same compound?
Answer: 635 ng·h/mL

Question: What about the Tmax [11] of the same compound?
Answer: 24 h

Question: What about the Tmax [17] of the same compound?
Answer: 4 h

Question: What about the CL [12] of the same compound?
Answer: 134 mL/min/kg

Question: What about the Ratio [18] of the same compound?
Answer: 0.322

Question: And the Ratio [14]?
Answer: 0.877

Question: Which selectivity ratio [6] does the source give for `CCCCCCCCCCCCCSCCCCCCOP(=O)(O)CO[C@H](C)Cn1cnc2c(N)ncnc21` here?
Answer: > 1370

Question: With `CCCCCCCSCCCCCCCCCCCCOP(=O)(O)CO[C@H](C)Cn1cnc2c(N)ncnc21` as the compound, how does the selectivity ratio [6] read?
Answer: > 296

Question: Which selectivity ratio [6] does the source give for `C[C@H](Cn1cnc2c(N)ncnc21)OCP(=O)(O)OCCCSCCCCCCCCCCC#Cc1ccc(F)cc1` here?
Answer: > 10000

Question: Which selectivity ratio [6] does the source give for `C[C@H](Cn1cnc2c(N)ncnc21)OCP(=O)(O)OCCCSCCCCCCCCCCCCC#C[Si](C)(C)C` here?
Answer: > 4170

Question: For `C#CCCCCCCCCCCCCCCSCCCOP(=O)(O)CO[C@H](C)Cn1cnc2c(N)ncnc21`, which selectivity ratio [6] is on record?
Answer: > 3570

Question: Which selectivity ratio [6] does the source give for `CCCCCCCCCCSCCCCCCCCCOP(=O)(O)CO[C@H](C)Cn1cnc2c(N)ncnc21` here?
Answer: > 1720

Question: Which results are given for `C[C@H](Cn1cnc2c(N)ncnc21)OCP(=O)(O)OCCCSCCCCCCCCCCCOc1ccccc1.N`?
Answer: Stability [19]: 69%; selectivity ratio [6]: > 8060

Question: With `C[C@H](Cn1cnc2c(N)ncnc21)OCP(=O)(O)OCCCSCCCCCCCCCCCOC1CCCCC1` as the compound, how does the selectivity ratio [6] read?
Answer: > 542

Question: Which selectivity ratio [6] does the source give for `CCCCCCCCCCCCCCCCCSCCOP(=O)(O)CO[C@H](C)Cn1cnc2c(N)ncnc21` here?
Answer: 7150

Question: With `C[C@H](Cn1cnc2c(N)ncnc21)OCP(=O)(O)OCCCSCCCCCCCCCCCCC1CCCCC1.N` as the compound, how does the AUC [1] read?
Answer: 22100 ng·h/mL

Question: And the t1/2 [20]?
Answer: 3.07 h

Question: And the Cmax [3]?
Answer: 47.8 ng/mL

Question: What about the Vd [21] of the same compound?
Answer: 228 L/kg

Question: And the CL [4]?
Answer: 85.8 mL/min/kg

Question: And the Tmax [5]?
Answer: 4 h

Question: What about the Tmax [16] of the same compound?
Answer: 4 h

Question: What about the selectivity ratio [6] of the same compound?
Answer: > 2000

Question: And the Cmax [7]?
Answer: 3900 ng/mL

Question: What about the AUC [8] of the same compound?
Answer: 66600 ng·h/mL

Question: What about the Tmax [9] of the same compound?
Answer: 24 h

Question: What about the Tmax [22] of the same compound?
Answer: 4 h

Question: What about the AUC [10] of the same compound?
Answer: 740 ng·h/mL

Question: And the Tmax [11]?
Answer: 24 h

Question: And the CL [12]?
Answer: 85.8 mL/min/kg

Question: And the Ratio [13]?
Answer: 1.44

Question: What about the Ratio [18] of the same compound?
Answer: 0.488

Question: What about the Ratio [14] of the same compound?
Answer: 0.411

Question: Which selectivity ratio [6] does the source give for `C[C@H](Cn1cnc2c(N)ncnc21)OCP(=O)(O)OCCCSCCCCCCCCCCCCc1ccccc1` here?
Answer: > 12500

Question: For `C[C@H](Cn1cnc2c(N)ncnc21)OCP(=O)(O)OCCCSCCCCCCCCCCCCC#CC(C)(C)C`, which selectivity ratio [6] is on record?
Answer: > 516

Question: For `C[C@H](Cn1cnc2c(N)ncnc21)OCP(=O)(O)OCCCSCCCCCCCCCCCCCCC(C)(C)C`, which selectivity ratio [6] is on record?
Answer: 138

Question: Which selectivity ratio [6] does the source give for `C[C@H](Cn1cnc2c(N)ncnc21)OCP(=O)(O)OCCCSCCCCCCCCCCCSc1ccccc1` here?
Answer: > 594

Question: For `CCCCCCCCCCCCCCSCCCOP(=O)(O)CO[C@H](C)Cn1cnc2c(N)ncnc21`, which selectivity ratio [6] is on record?
Answer: > 16700

Question: For `CCCCCCCCCCCCSCCCOP(=O)(O)CO[C@H](C)Cn1cnc2c(N)ncnc21`, which selectivity ratio [6] is on record?
Answer: > 532

Question: Which selectivity ratio [6] does the source give for `C[C@H](Cn1cnc2c(N)ncnc21)OCP(=O)(O)OCCCSCCCCCCCCCCC#Cc1ccccc1` here?
Answer: > 12500

Question: Which selectivity ratio [6] does the source give for `CC(C)[Si](C#CCCCCCCCCCCCSCCCOP(=O)(O)CO[C@H](C)Cn1cnc2c(N)ncnc21)(C(C)C)C(C)C` here?
Answer: 224

Question: For `C[C@H](Cn1cnc2c(N)ncnc21)OCP(=O)(O)OCCCSCCCCCCCCCCC#CC1CCCCC1`, which selectivity ratio [6] is on record?
Answer: > 7580

Question: For `C[C@H](Cn1cnc2c(N)ncnc21)OCP(=O)(O)OCCCSCCCCCCCCCCCOc1ccc(F)cc1.N`, which Stability [19] is on record?
Answer: 85%

Question: What about the selectivity ratio [6] of the same compound?
Answer: 6250

Question: For `CCCCSCCCCCCCCCCCCCCCOP(=O)(O)CO[C@H](C)Cn1cnc2c(N)ncnc21`, which selectivity ratio [6] is on record?
Answer: > 331

Question: Which selectivity ratio [6] does the source give for `CCCCCCCCCCCCCCCCOCCCOP(=O)(O)CO[C@H](C)Cn1cnc2c(N)ncnc21` [TENOFOVIR EXALIDEX] here?
Answer: 5420
